Experimental data published in publication PMC9664485 (European journal of medicinal chemistry, 2022).
Where “and” joins values, the source holds several entries; their conditions need not be identical. Identical values can stand only once.

How the values were obtained:
[1] = molecular target: T1, recombinant human Wip1 (1–420) (Homo sapiens, UniProt O15297); assay: Wip1 phosphatase activity inhibition assay; assay type: biochemical; conditions: for Hill coefficient [n]: variable slope logistic fit of Wip1 inhibition curve
T1 sequence (O15297 1-420): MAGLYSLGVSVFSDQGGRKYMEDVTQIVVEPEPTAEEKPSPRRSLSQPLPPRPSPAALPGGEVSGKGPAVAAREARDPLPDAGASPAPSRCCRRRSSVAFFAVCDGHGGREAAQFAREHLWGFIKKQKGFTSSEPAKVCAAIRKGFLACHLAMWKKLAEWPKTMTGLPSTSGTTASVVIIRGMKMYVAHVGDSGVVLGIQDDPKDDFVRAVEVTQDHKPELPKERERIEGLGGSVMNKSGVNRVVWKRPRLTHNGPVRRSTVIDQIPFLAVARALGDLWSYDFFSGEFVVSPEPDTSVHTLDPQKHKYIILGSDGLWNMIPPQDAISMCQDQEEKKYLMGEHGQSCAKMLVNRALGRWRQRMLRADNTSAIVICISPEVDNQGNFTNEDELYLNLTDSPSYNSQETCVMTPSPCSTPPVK

[2] = molecular target: T2, PPM1A (also called PP2Cα) (Homo sapiens, UniProt P35813); assay: PPM1A phosphatase specificity assay; assay type: biochemical; conditions: up to 100 μM; 8 nM PPM1A, 100 μM human p38α (175–185, 180pT) phosphopeptide
T2 sequence (P35813 1-382): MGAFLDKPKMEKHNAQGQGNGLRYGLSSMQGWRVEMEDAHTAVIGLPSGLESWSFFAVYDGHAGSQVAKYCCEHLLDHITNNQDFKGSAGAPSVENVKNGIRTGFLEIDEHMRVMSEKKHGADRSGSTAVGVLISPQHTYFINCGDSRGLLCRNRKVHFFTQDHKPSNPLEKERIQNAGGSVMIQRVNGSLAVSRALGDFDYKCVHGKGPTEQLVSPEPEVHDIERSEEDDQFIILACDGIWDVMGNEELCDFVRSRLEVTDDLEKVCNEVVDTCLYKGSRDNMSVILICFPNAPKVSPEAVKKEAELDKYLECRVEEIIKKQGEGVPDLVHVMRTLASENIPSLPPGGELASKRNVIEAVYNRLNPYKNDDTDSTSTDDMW
Procedure, shortened: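 Test compound or DMSO is mixed with the phosphopeptide substrate before PPM1A is added. Buffer: 50 mM Tris·HCl pH 7.5, 0.1 mM EGTA, 1 mM DTT, 1 mM CHAPS, 0.1 mg/mL BSA, 30 mM MgCl2. Incubation runs 7 min at 30 °C. Biomol Green stops the reaction, then colour develops 20 min at room temperature. Released phosphate is read at 620 nm against a phosphate standard curve.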

Structure (SMILES)	Hill coefficient [n] [1]	inhibitory activity against PPM1A [2]	fold improvement in Wip1 inhibition ([1]; compared with 22g)
O=C(Nc1cccc(OP(=O)(O)O)c1)c1ccc(NC(=O)c2cccc(CNc3cccc(Cl)c3)c2)c(CC2CCCCC2)c1 [Compound 48b, 3-(4-(3-(((3-chlorophenyl)amino)methyl)benzamido)-3-(cyclohexylmethyl)benzamido)phenyl dihydrogen phosphate]	2.3 ± 0.2	no inhibitory activity	
O=C(Nc1cccc(Cl)c1)c1cccc(CNc2ccc(C(=O)Nc3cccc(OP(=O)(O)O)c3)cc2CC2CCCCC2)c1 [Compound 40b, 3-(4-((3-((3-chlorophenyl)carbamoyl)benzyl)amino)-3-(cyclohexylmethyl)benzamido)phenyl dihydrogen phosphate]	1.4 ± 0.1	no inhibitory activity	7 fold
O=C(Nc1cccc(Cl)c1)c1cccc(C(=O)Nc2ccc(C(=O)Nc3cccc(OP(=O)(O)O)c3)cc2CC2CCCCC2)c1 [Compound 48a, 3-(4-(3-((3-chlorophenyl)carbamoyl)benzamido)-3-(cyclohexylmethyl)benzamido)phenyl dihydrogen phosphate]	5 and 5.1 ± 0.3	no inhibitory activity	
